Assay outcomes (PubChem BioAssay)
CHO parental Ca: counter-screen for OX1R antagonists: effect in parental CHO cells. inhibition, % at 5.6 µM. parental CHO-K1, ATP-induced calcium, Fluo-8 fluorescence. 330,000 tested, 0.63% active;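 active means inhibition above that plate's mean sample inhibition plus 3 SD, cut at about 26% in these data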
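Material: parental CHO cells / Compound: single nominal dose of 5.6 µM per compound / Signal: Fluo-8 fluorescence / Replicates: singlicate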
OXTR potentiate: potentiators of human oxytocin receptor | P30559 | CHO-OTR cells, Fluo-8 calcium fluorescence, potentiator mode; 0% = oxytocin EC15, 100% = EC100 | activation, % at 3 µM | 320,000 tested, 0.061% active;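 active means activation above that plate's cutoff, the mean activation of tested compounds plus 3 SD, cut at about 6.6% in these data, passing the limit was not always enough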
Target sequence (P30559 whole entry, looked up): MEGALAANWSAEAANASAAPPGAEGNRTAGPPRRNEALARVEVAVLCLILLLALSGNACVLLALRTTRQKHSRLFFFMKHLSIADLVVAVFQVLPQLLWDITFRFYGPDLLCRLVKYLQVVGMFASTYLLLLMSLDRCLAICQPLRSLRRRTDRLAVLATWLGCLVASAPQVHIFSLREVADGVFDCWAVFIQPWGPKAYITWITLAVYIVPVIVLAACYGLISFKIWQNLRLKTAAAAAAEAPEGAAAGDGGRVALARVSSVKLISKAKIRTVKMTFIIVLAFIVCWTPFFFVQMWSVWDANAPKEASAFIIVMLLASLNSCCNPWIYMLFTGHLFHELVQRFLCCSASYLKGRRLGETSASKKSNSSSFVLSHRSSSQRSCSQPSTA
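assay system = CHO-OTR cells, human receptor | schedule = compound 6 min at room temperature before oxytocin, 100 s read | detection = Fluo-8 intracellular calcium fluorescence, ex 470-495, em 515-575 nm | evaluation = normalized max/min fluorescence ratio, % activation | control set = EC15 oxytocin alone as 0%, 75 nM oxytocin (EC100) as 100%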
OX1R antag-1: blocks the human orexin 1 receptor | O43613 | OX1R-expressing cells, FRET antagonist read-out | inhibition, % at 6.6 µM | 330,000 tested, 1.8% active | AID 485270; in the data active means inhibition mostly above about 38%, no sharp cut-off; inactive means mostly below about 40%
OX1R antag-2: blocks the human orexin 1 receptor. 330,000 tested, 0.43% active. inhibition, % at 5 µM. CHO/OX1R cells, Fluo-8 calcium fluorescence, orexin A. O43613;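 active means inhibition above its plate's threshold, mean inhibition of all tested compounds on the plate plus 3 SD, cut at about 37% in these data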
V1R ag counter: activates human V1a receptor in oxytocin agonist counter-screen; activation, % at 3 µM; CHO-V1R cells, Fluo-8 calcium fluorescence, agonist mode; 0% DMSO, 100% 3 nM vasopressin; 320,000 tested, 0.25% active; P37288; AID 2797;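 active means activation above the mean activation of all tested compounds plus 3 SD, per screening run, cut at about 20% in these data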;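 further: signal is peak over basal fluorescence ratio across a 100 second FLIPR read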
OXTR agonist: agonists of human oxytocin receptor; 320,000 tested, 0.32% active; CHO-OTR cells, Fluo-8 calcium fluorescence; normalized: DMSO 0%, oxytocin 100%; activation, % at 3 µM; P30559;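 active means activation above the mean of all tested compounds plus 3 SD, cutoff set per screening run, cut at about 20% in these data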;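 further: peak over basal fluorescence ratio from a 100 s FLIPR kinetic read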
Large screens that a line does not name were inactive. In the library only some 2.7% were active in any assay of this set; here they are far more common.

CC(C)[C@H](NC(=O)c1ccccc1Cl)C(=O)OCC(=O)NCc1ccc2c(c1)OCO2	none
CN1CCN(Cn2cc(/C=C/C(=O)c3ccccc3)c3ccccc32)CC1	OX1R antag-1 40
c1cncc(CSc2nnc3ccc(-c4ccncc4)nn23)c1	OX1R antag-1 39
Cc1c(NS(=O)(=O)c2cccc3nsnc23)c(=O)n(-c2ccccc2)n1C	OX1R antag-1 76.7
COc1ccc(-c2nn(Cc3ccccc3)cc2C(=O)N2CCN(c3ncccn3)CC2)cc1	none
CC1CC1C(=O)OCC(=O)NNC(=O)c1ccc([N+](=O)[O-])cc1 (stereo unspecified)	OX1R antag-1 34
O=C(NNC(=O)c1ccc([N+](=O)[O-])cc1)c1ccc(F)cc1	none
CCOC(=O)C1(CCOc2ccccc2)CCN(Cc2ccc(OCC)c(CO)c2)CC1	none
CCOc1ccc(C(=O)COC(=O)Cn2cnc3c2c(=O)n(C)c(=O)n3C)cc1	none
CC1(NC(=O)CCNC(=O)c2ccc(C(C)(C)C)cc2)CCS(=O)(=O)C1 (stereo unspecified)	none
Cc1ccc(SCCNC(=O)c2ccc(C)c(S(=O)(=O)Nc3cccc(C)c3)c2)cc1	OX1R antag-1 38
CC1Oc2ccccc2C=C1/C=N/NC(=O)c1ccccc1O (stereo unspecified)	OX1R antag-1 75.2
CN1CCN(S(=O)(=O)c2ccc(NC(=O)c3ccc([N+](=O)[O-])cc3)cc2)CC1	OX1R antag-1 44.4
CC(C)(C)N(Cc1ccccc1)C(=O)COC(=O)C1CC1	none
CN(CC(=O)Nc1ccccc1Cl)C1CCS(=O)(=O)C1 (stereo unspecified)	none
O=C(NC1CCCCC1)c1ccc([N+](=O)[O-])o1	OX1R antag-1 39
O=C1Nc2ccccc2OCc2c1cccc2[N+](=O)[O-]	OX1R antag-1 39.6
CCOC(=O)c1sc(NC(=O)c2ccco2)c(C#N)c1C	none
CCOC(=O)C1(CC2CCCCO2)CCN(Cc2cc3ccccc3[nH]2)CC1 (stereo unspecified)	CHO parental Ca 36.3, OX1R antag-2 52.5, V1R ag counter 27.7, OXTR agonist 31.3
O=S(=O)(Nc1c(O)ccc2ccccc12)c1ccccc1	OX1R antag-1 64
CCCn1c(N)c(N(CCOC)C(=O)CSCC(=O)Nc2cccc(C)c2)c(=O)[nH]c1=O	none
COCCOC(=O)c1c(C)oc2ccc(NS(=O)(=O)c3ccccc3)cc12	none
CC(C)N(C(=O)CSc1nc2ccccc2n1-c1ccccc1)C(C)C	OX1R antag-1 54.7
COc1ccc(Br)cc1CN(C)C(=O)c1ccccc1OCc1c(C)noc1C	none
O=C(O)Cc1sc(NC2CCCCC2)nc1-c1ccc(Cl)cc1	CHO parental Ca 33
COc1ccc(S(=O)(=O)Nc2ccc(O)c3ccccc23)cc1	OX1R antag-1 43
O=C(Nc1cccc(Cl)c1)C1CCCN(S(=O)(=O)c2ccc(F)cc2)C1 (stereo unspecified)	OX1R antag-1 42
CCOc1ccc(N(C(C)C(=O)N2CCOCC2)S(C)(=O)=O)cc1 (stereo unspecified)	none
Cc1ccccc1OCc1nc(-c2ccccc2)no1	none
Cc1cccc(OCc2n(CC(=O)OC3CC(C)CCC3C(C)C)c3ccccc3[n+]2C)c1 (stereo unspecified)	CHO parental Ca 51, OX1R antag-2 48
COC(=O)/C(=C\c1ccc([N+](=O)[O-])o1)NC(=O)c1ccccc1	OX1R antag-1 69
CCOC(=O)C1(Cc2cccc(OC)c2)CCN(Cc2cccnc2)CC1	none
Cc1ccc(NC(=O)CSc2nc3nn(-c4ccccc4)c(=O)c-3c3n2CCCCC3)cc1F	none
Cc1ccc(-c2csc(NCCn3c(-c4ccncc4)nc4cc(C(F)(F)F)ccc43)n2)cc1	none
COc1cccc(CNC(=O)COc2ccc(C(=O)c3ccccc3)cc2)c1	none
